From ChEMBL document CHEMBL3576866, “Discovery of a Cyclic Boronic Acid β-Lactamase Inhibitor (RPX7009) with Utility vs Class A Serine Carbapenemases” (J Med Chem, 2015)

Columns and labels:
[1] = target: T1, Beta-lactamase SHV-1 (Klebsiella pneumoniae) (UniProt P0AD64); test: Inhibition of Klebsiella pneumoniae KP1082 SHV-1 assessed as imipenem MIC at 4 ug/ml by broth microdilution method
T1 sequence (whole entry): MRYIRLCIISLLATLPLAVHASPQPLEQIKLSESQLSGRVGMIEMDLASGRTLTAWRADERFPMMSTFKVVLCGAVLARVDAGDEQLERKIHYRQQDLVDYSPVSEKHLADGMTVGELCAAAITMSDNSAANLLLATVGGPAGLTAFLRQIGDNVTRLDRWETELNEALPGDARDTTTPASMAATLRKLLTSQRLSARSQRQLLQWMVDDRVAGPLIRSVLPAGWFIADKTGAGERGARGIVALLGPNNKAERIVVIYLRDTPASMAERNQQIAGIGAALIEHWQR

[2] = Volume of distribution in rat at 1000 mg/kg, iv administered as 0.5 hrs infusion by HPLC-MS method; format: ADME, organism-based; details: in vivo
[3] = tested on: Homo sapiens; test: Toxicity in human at 250 to 1500 mg administered as 3 hrs of infusion; format: organism-based; details: in vivo, iv
In short: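 Phase 1 study in 36 normal (healthy) volunteers under GCP. Single 3 h infusions were given at 250, 500, 750, 1000, 1250 or 1500 mg, and drug-related adverse events were recorded.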

[4] = target: Beta lactamase TEM-1 (Klebsiella pneumoniae) (UniProt Q7B899); test: Inhibition of Klebsiella pneumoniae KP1083 TEM-1 assessed as imipenem MIC at 4 ug/ml by broth microdilution method
[5] = tested on: Klebsiella oxytoca; test: Inhibition of Klebsiella oxytoca KX1017 OXA-2 assessed as meropenem MIC at 4 ug/ml by broth microdilution method
[6] = target: Beta lactamase TEM-1 (Klebsiella pneumoniae) (UniProt Q7B899); test: Inhibition of Klebsiella pneumoniae KP1004 TEM-1 assessed as biapenem MIC at 4 ug/ml by broth microdilution method
In short: (§1)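 CLSI broth microdilution (M07-A9, 2012) MIC of the carbapenem against clinical serine carbapenemase-producing strain, tested alone and with the inhibitor held at a fixed 4 μg/mL.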

[7] = tested on: Klebsiella pneumoniae; test: Inhibition of Klebsiella pneumoniae KP1088 SHV-11 assessed as imipenem MIC at 4 ug/ml by broth microdilution method
In short: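 CLSI broth microdilution (M07-A9, 2012) against the clinical K. pneumoniae isolate. Carbapenem MICs were read alone and with 9f held at a fixed 4 μg/mL.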

[8] = tested on: Klebsiella pneumoniae; test: Inhibition of Klebsiella pneumoniae KP1087 KPC-2 assessed as ertapenem MIC at 4 ug/ml by broth microdilution method; in short: as §1
[9] = tested on: Klebsiella pneumoniae; test: Inhibition of Klebsiella pneumoniae KP1084 SHV-11 assessed as imipenem MIC at 4 ug/ml by broth microdilution method
[10] = target: Carbapenem-hydrolyzing beta-lactamase KPC (Klebsiella oxytoca) (UniProt Q848S6); test: Inhibition of Klebsiella oxytoca KX1019 KPC-2 assessed as imipenem MIC at 4 ug/ml by broth microdilution method
[11] = tested on: Klebsiella pneumoniae; test: In vivo inhibition of KPC in Klebsiella pneumoniae KP1074 in Swiss webster neutropenic mouse lung infection model assessed as meropenem deltalog10CFU in lung at 50 mg/kg, ip administered every 2 hrs starting at 2 hrs postinfection measured after 24 hrs; format: functional
[12] = tested on: Klebsiella pneumoniae; test: Inhibition of Klebsiella pneumoniae KP1082 KPC-2 assessed as biapenem MIC at 4 ug/ml by broth microdilution method; in short: as §1
[13] = tested on: Klebsiella pneumoniae; test: Inhibition of Klebsiella pneumoniae KP1082 KPC-2 assessed as meropenem MIC at 4 ug/ml by broth microdilution method; in short: as §1
[14] = target: Beta-lactamase TEM (Enterobacter cloacae) (UniProt Q6W9J1); test: Inhibition of Enterobacter cloacae ECL1058 TEM-1 assessed as imipenem MIC at 4 ug/ml by broth microdilution method
[15] = target: Class A carbapenemase KPC-2 (Escherichia coli) (UniProt A8DS27); test: Inhibition of Escherichia coli EC1007 KPC-3 assessed as biapenem MIC at 4 ug/ml by broth microdilution method
[16] = tested on: Enterobacter cloacae; test: Inhibition of Enterobacter cloacae ECL1058 SHV-11 assessed as ertapenem MIC at 4 ug/ml by broth microdilution method
[17] = target: Carbapenem-hydrolyzing beta-lactamase KPC (Klebsiella pneumoniae) (UniProt Q9F663); test: Inhibition of Klebsiella pneumoniae KP1083 KPC-3 assessed as meropenem MIC at 4 ug/ml by broth microdilution method; in short: as §1
[18] = target: Beta-lactamase (Enterobacter cloacae) (UniProt P05364); test: Inhibition of Enterobacter cloacae ECL1002 AmpC assessed as cefepime MIC at 4 ug/ml by broth microdilution method
[19] = target: Beta lactamase TEM-1 (Klebsiella pneumoniae) (UniProt Q7B899); test: Inhibition of Klebsiella pneumoniae KP1084 TEM-1 assessed as imipenem MIC at 4 ug/ml by broth microdilution method
[20] = Volume of distribution at steady state in human at 1 g administered as 3 hrs of infusion; format: ADME, organism-based; details: in vivo, iv, read-out: Vdss
In short: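 Healthy volunteers received 3 h infusions. Plasma concentrations were fit to a noncompartmental model to derive steady-state volume of distribution at the 1 g dose.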

[21] = tested on: Klebsiella pneumoniae; test: Inhibition of Klebsiella pneumoniae KP1005 CTX-M-14 assessed as cefepime MIC at 4 ug/ml by broth microdilution method
[22] = Cmax in rat at 100 mg/kg, iv administered as 0.5 hrs infusion by HPLC-MS method; format: ADME, organism-based; parameters: dose 100 mg/kg, route intravenous; details: in vivo
[23] = tested on: Klebsiella pneumoniae; test: Inhibition of Klebsiella pneumoniae KP1004 KPC-2 assessed as biapenem MIC at 4 ug/ml by broth microdilution method; in short: as §1
[24] = target: Beta-lactamase TEM (Enterobacter cloacae) (UniProt Q6W9J1); test: Inhibition of Enterobacter cloacae ECL1058 TEM-1 assessed as meropenem MIC at 4 ug/ml by broth microdilution method
[25] = Half life in rat at 100 mg/kg, iv administered as 0.5 hrs infusion by HPLC-MS method; format: ADME, organism-based; details: in vivo
[26] = target: Beta-lactamase (Klebsiella pneumoniae) (UniProt Q93LQ9); test: Inhibition of Klebsiella pneumoniae KP1004 KPC 2 carbapenemase assessed as minimum concentration required to reduce biapenem MIC from […] ug/ml to 1 ug/mL by broth microdilution method
[27] = tested on: Klebsiella pneumoniae; test: Inhibition of Klebsiella pneumoniae KP1084 SHV-11 assessed as ertapenem MIC at 4 ug/ml by broth microdilution method; in short: as §1
[28] = target: Plasminogen (Homo sapiens, UniProt P00747); test: Inhibition of plasmin (unknown origin) using H-D-VLK-pNA as substrate preincubated for 10 mins followed by substrate addition measured for 30 mins by spectrophotometric analysis
Chain of Plasminogen (P00747 97-580 limits assumed): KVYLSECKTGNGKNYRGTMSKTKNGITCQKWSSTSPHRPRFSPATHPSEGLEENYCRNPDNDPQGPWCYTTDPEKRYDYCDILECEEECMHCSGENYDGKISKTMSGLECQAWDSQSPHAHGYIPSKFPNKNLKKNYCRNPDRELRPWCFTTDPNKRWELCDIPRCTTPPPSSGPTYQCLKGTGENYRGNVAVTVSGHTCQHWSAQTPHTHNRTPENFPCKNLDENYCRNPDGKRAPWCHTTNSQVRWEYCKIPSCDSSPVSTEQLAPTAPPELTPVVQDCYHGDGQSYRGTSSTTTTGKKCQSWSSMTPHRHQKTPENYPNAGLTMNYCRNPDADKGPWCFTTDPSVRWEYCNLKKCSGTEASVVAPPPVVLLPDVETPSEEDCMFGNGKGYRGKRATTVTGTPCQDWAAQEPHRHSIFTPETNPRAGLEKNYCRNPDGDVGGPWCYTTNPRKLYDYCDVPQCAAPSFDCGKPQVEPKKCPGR
Chain of Plasminogen (P00747 581-810 limits assumed): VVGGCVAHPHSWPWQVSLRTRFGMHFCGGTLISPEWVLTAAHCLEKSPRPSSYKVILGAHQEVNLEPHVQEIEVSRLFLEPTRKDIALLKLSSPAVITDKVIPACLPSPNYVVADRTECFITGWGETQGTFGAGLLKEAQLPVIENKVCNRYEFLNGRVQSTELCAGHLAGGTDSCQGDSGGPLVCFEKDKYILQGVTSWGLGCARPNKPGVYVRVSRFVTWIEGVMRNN
In short: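 Commercial plasmin in 100 mM Tris-HCl, pH 7.5, 100 mM NaCl. Exposed 10 min at 37 °C to varied inhibitor concentrations before H-D-VLK-pNA (listed at 200 μM), then absorbance read over 30 min. Rates were vs a no-treatment control; IC50 is the concentration giving 50% inhibition.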

For `O=C(O)C[C@@H]1CC[C@H](NC(=O)Cc2cccs2)B(O)O1` [VABORBACTAM], the MIC [1] was 0.13 µg/mL, the Vd [2] was 0.55 L/kg and the Activity [3] was “Non-toxic”. The MIC [4] was 0.13 µg/mL, the MIC [5] was less than 0.06 µg/mL and the MIC [6] was less than 0.06 µg/mL. For the same compound, the MIC [7] was no more than 0.06 µg/mL, the MIC [8] was 2 µg/mL and the MIC [9] was 0.25 µg/mL. The MIC [10] was 0.13 µg/mL, the deltalog10CFU [11] was -2.03 and the MIC [12] was no more than 0.06 µg/mL. It also gave an MIC [13] of no more than 0.06 µg/mL, an MIC [14] of 0.25 µg/mL and an MIC [15] of less than 0.06 µg/mL. It also gave an MIC [16] of 0.25 µg/mL, an MIC [17] of less than 0.06 µg/mL and an MIC [18] of 0.5 µg/mL. For the same compound, the MIC [19] was 0.25 µg/mL, the Vd [20] was 21 L and the MIC [21] was 4 µg/mL. For the same compound, the Cmax [22] was 231 µg/mL, the MIC [23] was no more than 0.06 µg/mL and the MIC [24] was less than 0.06 µg/mL. The half-life [25] was 25.2 min, the MEC [26] was 0.02 µg/mL and the MIC [27] was 4 µg/mL. It also gave an IC50 [28] greater than 1000 µM.
